Source: paper PMC5394958 (Haematologica, 2016)
Where “and” joins values, the source holds several entries; their conditions need not be identical. Equal values may be shown once. Read-outs that look alike come from different tables or passages of the source.

Assays:
chronic myeloid leukemia [1] = settings: CP-CML patients; cited from earlier work
T315I BCR-ABL1 mutation = settings: cited from earlier work
BCR-ABL1 or FLT3 [2] = test: Pharmacodynamics in dosed patients: pCRKL / pSTAT5 in blood cells; format: in vivo, human; settings: of 45 patients with evaluable samples
BCR-ABL1 or FLT3 [3] = test: Ex vivo incubation of patient whole blood, phosphorylation of CRKL or FLT3; format: cell-based; settings: Homo sapiens, read-out: IC50 for inhibition of phosphorylation
In short: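 Predose screening whole blood from TKI-resistant CML or AML patients was incubated with test compound ex vivo. Mononuclear cells were then fixed and permeabilized. Phosphorylation of CRKL or FLT3 was measured, with pCRKL read by flow cytometry. IC50 for inhibition of phosphorylation was determined per evaluable sample.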

TIE2 [4] = test: Plasma angiopoietin 2; format: in vivo, human; settings: Day 22 compared to baseline
BCR-ABL1 T315I = settings: cited from earlier work
c-ABL1 = settings: cited from earlier work
acute myeloid leukemia = test: Clinical response in AML patients; format: in vivo, human; settings: 5 patients with AML
In short: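 Relapsed or refractory AML patients (ECOG ≤1) received oral drug daily in continuous 28-day cycles. Powder-in-capsule dosing ran from 57 mg QD up to 1200 mg QD, and tablets from 100 mg. Intra-patient dose escalation was allowed. Disease response was assessed locally every 3 cycles by standard criteria.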

chronic myeloid leukemia [5] = test: Clinical response in CML patients; format: in vivo, human
[6] = Human plasma protein binding; format: in vitro ADME
[7] = Phase 1 safety: adverse events; format: in vivo, human
In short: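 First-in-human, multicenter, single-arm oral study in 57 patients, given daily in 28-day cycles. Powder-in-capsule doses escalated from 57 mg QD to 1200 mg QD over 11 cohorts, doubling between the initial single-patient cohorts. Titration was accelerated 3+3, switching to standard 3+3 at grade ≥2 AEs. Tablet cohorts followed, up to 200 mg BID. AEs were graded by NCI CTC v3.0, and DLTs were assessed in cycle 1.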

TRKB = settings: cited from earlier work
[8] = Plasma pharmacokinetics after multiple oral doses; format: in vivo, human; settings: for Tmax: median Tmax
TIE2 [9] = settings: cited from earlier work
TRKA = settings: cited from earlier work
[10] = format: in vivo, human

COC(=O)C[C@](O)(CCCC(C)(C)O)C(=O)O[C@@H]1C(OC)=C[C@]23CCCN2CCc2cc4c(cc2[C@H]13)OCO4 [omacetaxine mepesuccinate]
cytogenetic responses (chronic myeloid leukemia [1]): ~ 20%

Cc1cn(-c2cc(NC(=O)c3ccc(C)c(Nc4nccc(-c5cccnc5)n4)c3)cc(C(F)(F)F)c2)cn1 [nilotinib]
effectiveness against the T315I BCR-ABL1 mutation (T315I BCR-ABL1 mutation): not effective

COc1cc(Nc2c(C#N)cnc3cc(OCCCN4CCN(C)CC4)c(OC)cc23)c(Cl)cc1Cl [bosutinib]
effectiveness against the T315I BCR-ABL1 mutation (T315I BCR-ABL1 mutation): not effective

CNC(=O)c1cc(Oc2ccc(NC(=O)Nc3cc(C(C)(C)C)nn3-c3ccc4ncccc4c3)c(F)c2)ccn1 [rebastinib]
patients with significant (>50%) inhibition of phosphorylation of CRKL and/or STAT5 (BCR-ABL1 or FLT3 [2]): 20 patients | IC50 (BCR-ABL1 or FLT3 [3]): < 200 nM | patient samples with ANG2 increases (TIE2 [4]): 19/20 | efficacy in mouse model (BCR-ABL1 T315I): effective | IC50 (c-ABL1): 0.7 nM | AML patients with a response (acute myeloid leukemia): None | patients with complete cytogenetic response (chronic myeloid leukemia [5]; T315I): 1 patients | patients with complete hematologic response (chronic myeloid leukemia [5]; T315I): 4 patients | patients with major molecular response (chronic myeloid leukemia [5]; T315I): 2 patients | patients with minor cytogenetic response (chronic myeloid leukemia [5]; T315I): 3 patients | patients with minor hematologic response (chronic myeloid leukemia [5]; T315I): 0 patients | patients with partial cytogenetic response (chronic myeloid leukemia [5]; T315I): 1 patients | patients with partial hematologic response (chronic myeloid leukemia [5]; T315I): 3 patients | patients with complete hematologic response (chronic myeloid leukemia [5]; fifty evaluable): 8 patients | patients with minor hematologic response (chronic myeloid leukemia [5]; fifty evaluable): 3 patients | patients with partial hematologic response (chronic myeloid leukemia [5]; fifty evaluable): 4 patients | overall cytogenetic response rate of CML patients (chronic myeloid leukemia [5]; human, in vivo): 21% | complete hematologic responses (chronic myeloid leukemia [5]; in 40 evaluable CML patients): Eight | patients with complete cytogenetic response (chronic myeloid leukemia [5]; of 37 evaluable): 2 patients | patients with cytogenetic response (chronic myeloid leukemia [5]; of 37 evaluable): 8 patients | patients with minor cytogenetic response (chronic myeloid leukemia [5]; of 37 evaluable): 4 patients | patients with partial cytogenetic response (chronic myeloid leukemia [5]; of 37 evaluable): 2 patients | patients with molecular response (major molecular response) (chronic myeloid leukemia [5]; of 40 evaluable): Four | fraction unbound [6]: 0.0035 | patients with DLT in first cycle ([7]; 200 mg BID tablet): 2 n | patients with DLT in first cycle ([7]; 1200 mg QD PIC): 1 n | SAE muscular weakness ([7]; N=57): 4 patients | patients with AEs suggestive of nervous system disorders, any grade ([7]; N=57): 33% | patients with Grade 3 or 4 AE ([7]; N=57): 34 patients | patients with SAEs related to study treatment ([7]; N=57): 18 patients | patients with musculoskeletal disorders of all grades ([7]; N=57): 22 patients | patients with serious adverse events (SAEs) ([7]; N=57): 34 patients | patients with visual abnormalities ([7]; N=57): 19 patients | treatment-related SAE ([7]; dose levels below 300 mg BID (PIC) and 100 mg QD (tablet)): No treatment-related SAE | CML patients with AEs suggestive of potential ≥Grade 3 cardiomyopathy ([7]; in vivo): 4 patients | Dose-limiting toxicities ([7]; in vivo): dysarthria, muscle weakness, and peripheral neuropathy | patients discontinued due to musculoskeletal disorders ([7]; in vivo): 2 patients | patients with at least one AE of any grade ([7]; in vivo): 57 (100%) patients (%) | deaths deemed related ([7]; n=8 deaths): none | patients with visual abnormalities first reported during Cycle 1 ([7]; of 19): 10 patients | patients with Grade 3 musculoskeletal events ([7]; of 22): 13 patients | patients with musculoskeletal disorders during Cycle 1 ([7]; of 22): 14 patients | patients with Grade 3 AESI possibly or probably related ([7]; of 27 additional patients at 150 mg BID): 18 patients | maximum tolerated dose (MTD) ([7]; tablets, twice daily (BID)): 150 mg | IC50 (TRKB): 0.42 nM | free drug in circulation ([8]; at 200 ng/mL, based on plasma protein binding): ~ 1.3 nM | Bioavailability, formulated tablets compared to unformulated capsules ([8]; human, plasma, oral): 3- to 4 fold | Exposure, tablets compared to PIC ([8]; human, plasma, oral): approximately 3 fold | half-life ([8]; human, plasma, oral): 12 to 15 h | initial distribution phase from Tmax ([8]; human, plasma, oral): 6–8 hours postdose | trough concentrations as % of Cmax ([8]; human, plasma, oral): 10–20% | Tmax ([8]; human, plasma, oral, PIC): 2 h | Tmax ([8]; human, plasma, oral, tablets): 1 to 1.5 h | Average plasma levels ([8]; ~1–4 hours postdose, 150 mg BID): 200 ng/mL and 360 nM | IC50 (TIE2 [9]): 0.058 nM | IC50 (TRKA): 0.17 nM | patients with nervous system disorders ([10]; high Cmax subgroup): 13 patients | patients with nervous system disorders ([10]; low Cmax subgroup): 7 patients | patients with nervous system disorders ([10]; middle Cmax subgroup): 5 patients

Cc1ccc(C(=O)Nc2ccc(CN3CCN(C)CC3)c(C(F)(F)F)c2)cc1C#Cc1cnc2cccnn12 [ponatinib]
effectiveness against the T315I mutation (T315I BCR-ABL1 mutation): effective
